Source: ChEMBL document CHEMBL2034857, “Discovery of the macrocycle (9E)-15-(2-(pyrrolidin-1-yl)ethoxy)-7,12,25-trioxa-19,21,24-triaza-tetracyclo[18.3.1.1(2,5).1(14,18)]hexacosa-1(24),2,4,9,14(26),15,17,20,22-nonaene (SB1578), a potent inhibitor of janus kinase 2/fms-like tyrosine kinase-3 (JAK2/FLT3) for the treatment of rheumatoid …” (J Med Chem, 2012)

Experiments:
[1] = Oral bioavailability in rhesus monkey at 20 mg/kg; format: ADME, organism-based, Macaca mulatta; conditions: in vivo
How it was run: (§1)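 Single oral gavage at 50 (mouse, rat), 5 (dog) or 20 (monkey) mg/kg; rodents and monkeys received suspensions in 0.5% methylcellulose/0.1% Tween 80, dogs gelatin capsules. Serial blood taken 0–24 h into K3EDTA, plasma stored at −70 °C. Parameters estimated by noncompartmental analysis, n = 3 per species (mouse values from mean concentration–time data, 3 mice per time point).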

[2] = target: T1, Tyrosine-protein kinase JAK3 (Homo sapiens, UniProt P52333); assay: Inhibition of recombinant JAK3 using poly(Glu,Ala,Tyr) as substrate after 2 hrs by luminometric assay
T1 sequence (P52333 whole entry): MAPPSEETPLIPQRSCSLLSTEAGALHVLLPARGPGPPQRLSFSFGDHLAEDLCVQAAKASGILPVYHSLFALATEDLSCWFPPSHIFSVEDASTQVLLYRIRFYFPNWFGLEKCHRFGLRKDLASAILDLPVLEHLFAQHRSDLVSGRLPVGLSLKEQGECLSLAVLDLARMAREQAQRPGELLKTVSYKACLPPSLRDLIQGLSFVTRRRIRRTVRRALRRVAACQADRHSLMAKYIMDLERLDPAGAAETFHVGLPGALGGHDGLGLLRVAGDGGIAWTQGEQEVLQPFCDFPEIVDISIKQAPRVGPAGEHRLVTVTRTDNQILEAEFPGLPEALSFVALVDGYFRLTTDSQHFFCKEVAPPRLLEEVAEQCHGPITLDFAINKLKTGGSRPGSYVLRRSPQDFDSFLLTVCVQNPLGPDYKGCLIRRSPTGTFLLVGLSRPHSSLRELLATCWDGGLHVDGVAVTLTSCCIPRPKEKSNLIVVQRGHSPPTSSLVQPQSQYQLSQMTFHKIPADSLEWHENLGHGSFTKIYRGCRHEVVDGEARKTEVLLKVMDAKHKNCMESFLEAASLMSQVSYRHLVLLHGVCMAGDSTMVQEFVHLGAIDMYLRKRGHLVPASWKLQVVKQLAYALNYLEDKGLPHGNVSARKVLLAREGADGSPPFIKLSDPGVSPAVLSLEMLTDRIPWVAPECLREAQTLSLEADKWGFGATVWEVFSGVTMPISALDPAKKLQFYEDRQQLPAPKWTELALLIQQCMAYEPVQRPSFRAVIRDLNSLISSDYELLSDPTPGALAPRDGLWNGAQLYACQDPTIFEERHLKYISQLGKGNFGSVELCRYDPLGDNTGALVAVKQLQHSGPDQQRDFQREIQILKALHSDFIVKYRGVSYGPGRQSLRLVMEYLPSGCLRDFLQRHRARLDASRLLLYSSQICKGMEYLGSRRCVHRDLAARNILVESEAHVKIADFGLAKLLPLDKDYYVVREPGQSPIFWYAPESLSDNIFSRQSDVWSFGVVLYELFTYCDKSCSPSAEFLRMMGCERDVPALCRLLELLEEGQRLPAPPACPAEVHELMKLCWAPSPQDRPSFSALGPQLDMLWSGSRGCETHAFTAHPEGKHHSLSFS

[3] = Half life in mouse liver microsomes; format: ADME, Microsome
hERG = hERG (Homo sapiens, UniProt Q12809); assay: Displacement of dofetilide from human ERG at 10 uM; conditions: probe dofetilide
Chain of hERG (Q12809 whole entry): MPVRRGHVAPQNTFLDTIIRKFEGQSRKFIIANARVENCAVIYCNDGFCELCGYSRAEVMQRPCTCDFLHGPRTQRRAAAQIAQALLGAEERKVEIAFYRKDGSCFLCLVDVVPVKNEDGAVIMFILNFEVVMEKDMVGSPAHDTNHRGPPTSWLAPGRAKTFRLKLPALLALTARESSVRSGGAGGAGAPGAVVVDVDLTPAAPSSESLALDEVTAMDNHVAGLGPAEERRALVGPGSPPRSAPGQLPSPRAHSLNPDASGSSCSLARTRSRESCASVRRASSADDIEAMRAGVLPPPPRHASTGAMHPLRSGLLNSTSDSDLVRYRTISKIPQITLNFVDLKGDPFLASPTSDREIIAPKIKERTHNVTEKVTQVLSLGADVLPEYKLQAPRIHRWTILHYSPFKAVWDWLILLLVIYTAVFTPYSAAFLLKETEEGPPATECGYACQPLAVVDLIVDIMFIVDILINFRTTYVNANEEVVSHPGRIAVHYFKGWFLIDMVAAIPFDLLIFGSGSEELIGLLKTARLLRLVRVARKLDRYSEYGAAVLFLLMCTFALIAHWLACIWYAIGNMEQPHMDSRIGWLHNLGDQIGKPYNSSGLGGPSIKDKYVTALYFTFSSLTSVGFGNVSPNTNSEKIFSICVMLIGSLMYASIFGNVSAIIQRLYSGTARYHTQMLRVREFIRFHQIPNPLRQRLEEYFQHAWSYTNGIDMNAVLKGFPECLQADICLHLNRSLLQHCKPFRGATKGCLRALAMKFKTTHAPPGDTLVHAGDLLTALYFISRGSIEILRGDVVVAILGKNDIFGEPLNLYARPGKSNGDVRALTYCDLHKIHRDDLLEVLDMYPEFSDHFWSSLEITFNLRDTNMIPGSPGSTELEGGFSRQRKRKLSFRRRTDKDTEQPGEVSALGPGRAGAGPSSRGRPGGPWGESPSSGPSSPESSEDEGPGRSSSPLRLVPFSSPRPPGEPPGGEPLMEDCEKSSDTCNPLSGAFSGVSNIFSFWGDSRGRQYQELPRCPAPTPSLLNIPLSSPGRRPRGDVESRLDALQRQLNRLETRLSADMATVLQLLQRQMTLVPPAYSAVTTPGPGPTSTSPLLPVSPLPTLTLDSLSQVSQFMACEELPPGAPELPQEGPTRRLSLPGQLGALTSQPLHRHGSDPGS

[4] = Thermodynamic solubility of the compound at pH 7; format: physicochemical; conditions: buffer, read-out: Therm_solubility
How it was run: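 The citrate salt (~5 mg) was made up at 5 mg/mL in pH-buffered solution, in triplicate. It was shaken 24 h at 600 rpm at room temperature, filtered (0.4 μm) and the final pH recorded. The filtrate was diluted in acetonitrile/water (1:1), centrifuged and quantified by HPLC-UV. Two determinations were made on two different batches.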

[5] = Apparent permeability from apical to basal side of human Caco2 cells at 10 uM after 120 mins by LC-MS/MS analysis; format: ADME, cell-based; conditions: Caco-2
How it was run: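 Caco-2 monolayers (passage 40–60) seeded at 1 × 10⁵ cells/cm² and used on day 20; 10 μM compound (1% DMSO final) in HBSS pH 7.4 with 25 mM HEPES and 4.45 mM glucose, 120 min at 37 °C, 5% CO2. Both directions run in duplicate, quantified by LC-MS/MS; lucifer yellow checks monolayer integrity.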

[6] = Efflux ratio of apparent permeability across human Caco2 cells at 10 uM after 120 mins by LC-MS/MS analysis; format: ADME, cell-based; conditions: Caco-2
How it was run: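 Caco-2 monolayers (passage 40–60) seeded at 1 × 10⁵ cells/cm², used on day 20; HBSS pH 7.4 with 25 mM HEPES and 4.45 mM glucose, 37 °C, 5% CO₂; 10 μM final (1% DMSO) dosed apical or basolateral, 120 min; both compartments quantified by LC-MS/MS; duplicate; reference compounds as controls; monolayer integrity by lucifer yellow permeation.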

[7] = Half life in dog liver microsomes at 5 uM; format: ADME, Canis lupus familiaris, Microsome
How it was run: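 Compound at 5 μM with human, mouse or dog microsomes at 0.87 mg/mL, or rat and monkey microsomes at 1 mg/mL, in 50 mM potassium phosphate pH 7.4 with NADPH regenerating system at 37 °C.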

Cytochrome P450 2D6 = Cytochrome P450 2D6 (Homo sapiens, UniProt P10635); assay: Inhibition of CYP2D6 in human liver microsomes using dextromethorphan as substrate by fluorescence detection assay; format: ADME, Microsome
Chain of Cytochrome P450 2D6 (P10635 whole entry): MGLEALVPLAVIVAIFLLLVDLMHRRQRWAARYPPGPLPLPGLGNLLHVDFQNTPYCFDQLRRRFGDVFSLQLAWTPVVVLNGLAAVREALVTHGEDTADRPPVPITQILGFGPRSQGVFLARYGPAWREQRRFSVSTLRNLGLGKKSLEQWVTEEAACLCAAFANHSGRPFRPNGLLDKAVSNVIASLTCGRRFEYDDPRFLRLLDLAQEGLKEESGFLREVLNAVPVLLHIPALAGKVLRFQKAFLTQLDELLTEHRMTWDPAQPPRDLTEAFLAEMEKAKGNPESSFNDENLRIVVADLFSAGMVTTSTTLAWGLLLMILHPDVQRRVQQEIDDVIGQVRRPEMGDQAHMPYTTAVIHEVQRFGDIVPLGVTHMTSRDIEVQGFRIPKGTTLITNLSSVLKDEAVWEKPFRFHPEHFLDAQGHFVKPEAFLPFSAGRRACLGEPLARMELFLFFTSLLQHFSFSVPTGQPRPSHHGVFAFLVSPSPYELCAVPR
How it was run: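 Seven-point concentration series (0.001, 0.01, 0.1, 1.0, 5, 10 and 25 μM) incubated with human liver microsomes. IC50 is the concentration giving 50% inhibition, calculated from the decrease in metabolite formation relative to vehicle control.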

Cytochrome P450 3A4 = Cytochrome P450 3A4 (Homo sapiens, UniProt P08684); assay: Induction of CYP3A4 in human liver microsomes; format: ADME, Microsome
Chain of Cytochrome P450 3A4 (P08684 whole entry): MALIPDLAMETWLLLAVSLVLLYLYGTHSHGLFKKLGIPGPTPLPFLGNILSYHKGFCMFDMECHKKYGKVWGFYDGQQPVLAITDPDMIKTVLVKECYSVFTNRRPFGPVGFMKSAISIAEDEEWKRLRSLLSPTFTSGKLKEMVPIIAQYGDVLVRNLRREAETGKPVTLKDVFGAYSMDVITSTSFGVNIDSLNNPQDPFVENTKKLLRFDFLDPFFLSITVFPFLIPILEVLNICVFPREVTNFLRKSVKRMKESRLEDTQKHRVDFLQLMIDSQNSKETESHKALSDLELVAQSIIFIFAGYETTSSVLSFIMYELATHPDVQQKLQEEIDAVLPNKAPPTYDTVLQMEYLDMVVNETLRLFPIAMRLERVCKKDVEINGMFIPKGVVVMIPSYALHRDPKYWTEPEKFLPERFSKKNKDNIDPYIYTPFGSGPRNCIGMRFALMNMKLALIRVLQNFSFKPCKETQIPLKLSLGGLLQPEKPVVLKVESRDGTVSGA

[8] = Plasma protein binding in rat at 1000 ng/mL by equilibrium dialysis; format: ADME, cell-free; conditions: read-out: PPB (converted)
How it was run: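 Equilibrium dialysis of plasma (mouse, rat, dog, monkey, human) spiked to 1000 ng/mL final against PBS, 4 h at 37 °C; buffer side extracted with MTBE in triplicate and analyzed by LC-MS/MS.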

[9] = Terminal half life in BALB/c nude mouse at 50 mg/kg, po; format: ADME, organism-based; parameters: dose 50 mg/kg, route oral; conditions: in vivo, read-out: beta t1/2 (converted)
How it was run: (§2)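 Single oral dose by gavage as suspension in 0.5% methylcellulose/0.1% Tween 80 (mouse, rat, monkey) or in gelatin capsules (dog). Serial blood samples taken from 0 to 24 h into K3EDTA tubes; plasma stored at −70 °C until analysis. Parameters derived by noncompartmental methods. Rat, dog and monkey n = 3; mouse values estimated from mean concentration-time data, n = 3 mice per time point.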

[10] = Tmax in Wistar rat at 50 mg/kg, po; format: ADME, organism-based; parameters: dose 50 mg/kg, route oral; conditions: in vivo; how it was run: as §2
[11] = AUC (0 to infinity) in Wistar rat at 50 mg/kg, po; format: ADME, organism-based; parameters: dose 50 mg/kg, route oral, time infinity; conditions: plasma; how it was run: as §1
[12] = Oral bioavailability in Wistar rat at 50 mg/kg; format: ADME, organism-based; conditions: in vivo; how it was run: as §1
[13] = Tmax in beagle dog at 5 mg/kg, po; format: ADME, organism-based, Canis lupus familiaris; parameters: dose 5 mg/kg, route oral; conditions: in vivo; how it was run: as §2
[14] = Terminal half life in beagle dog at 5 mg/kg, po; format: ADME, organism-based, Canis lupus familiaris; parameters: dose 5 mg/kg, route oral; conditions: in vivo, read-out: beta t1/2 (converted); how it was run: as §2
[15] = AUC (0 to infinity) in beagle dog at 5 mg/kg, po; format: ADME, organism-based, Canis lupus familiaris; parameters: time infinity, dose 5 mg/kg, route oral; conditions: plasma; how it was run: as §1
[16] = Terminal half life in rhesus monkey at 20 mg/kg, po; format: ADME, organism-based, Macaca mulatta; parameters: dose 20 mg/kg, route oral; conditions: in vivo, read-out: beta t1/2 (converted); how it was run: as §2

C1=C2COC/C=C/COCc3cc(ccc3OCCN3CCCC3)Nc3nccc(n3)C(=C1)O2 (mixture of isomers) [CT-1578]
bioavailability [1]: 32% | IC50 [2]: 4.3 µM | half-life [3]: 0.45 h | inhibition at 10 µM (hERG): 14% | solubility thermodynamic [4]: 880 µg/mL | Papp A→B at 2 h, 10 µM [5]: 24.8 ×10⁻⁶ cm/s | efflux ratio at 2 h, 10 µM [6]: 1.1 | half-life at 5 µM [7]: > 1 h | IC50 (Cytochrome P450 2D6): > 10 µM | Activity (Cytochrome P450 3A4): Not Active | fraction unbound at 1000 ng/mL [8]: 0.127 | half-life [9]: 0.8 h | Tmax [10]: 2.3 h | AUC(0-inf) [11]: 1500 ng·h/mL | bioavailability [12]: 6% | Tmax [13]: 3 h | half-life [14]: 1.5 h | AUC(0-inf) [15]: 96 ng·h/mL | half-life [16]: 1.1 h
